Screening data deposited in PubChem BioAssay by The Scripps Research Institute Molecular Screening Center.
PfM18AAP inh: PfM18AAP enzyme inhibition. recombinant PfM18AAP, H-Glu-NHMec fluorogenic cleavage. inhibition, % at 7.35 µM. actives 1.2% (n = 290,000). AID 1822;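 active = inhibition above the campaign mean inhibition over all tested compounds plus 3 SD, cut at about 28% in these data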;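 note: 0% = plate median of test compound wells and 100% = 2 mM ZnCl2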
HGIII-sPLA2 inh: Inhibits HGIII-sPLA2 liposome hydrolysis, primary screen. Q9NZ20. QFRET BODIPY PC-A2 liposome hydrolysis, fluorescence. inhibition, % at 12.2 µM. actives 0.56% (n = 370,000). AID 743126;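 active = inhibition above mean plus 3 SD of compounds lying within the high and low control bounds, cut at about 19% in these data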;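 note: 0% = median of test compound wells and 100% = no enzyme DMSO wells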
VIM-2 inhibitor: blocks Pseudomonas aeruginosa VIM-2 metallo-beta-lactamase | purified VIM-2, nitrocefin hydrolysis, epi-absorbance fluorescence | inhibition, % at 5.6 µM | actives 0.89% (n = 290,000) | AID 1527;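 active = inhibition above the mean of all tested compounds plus 3 SD, cutoff set per screening run, cut at about 7.5% in these data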;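 note: red hydrolysis product quenches plate fluorescence so inhibitors raise well fluorescence; 0% = enzyme with DMSO and 100% = DMSO without enzyme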
IMP-1 inh-1: blocks Pseudomonas aeruginosa IMP-1 metallo-beta-lactamase. purified IMP-1, nitrocefin hydrolysis, epi-absorbance fluorescence. inhibition, % at 5.6 µM. actives 0.45% (n = 290,000);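 active = inhibition above the mean plus 3 SD of all compounds in the same screening run, cut at about 4.5% in these data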;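 note: 0% = IMP-1 with DMSO and 100% = DMSO wells lacking enzyme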
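System: purified IMP-1; amount: IMP-1 0.2 nM before substrate addition; compound: single dose, 5.6 µM; times: 25 °C, 15 min preincubation, 25 min reaction; signal: Epi-absorbance via hydrolysed-nitrocefin quenching of white-plate fluorescence, 480/530 nm, EDTA stop; benchmarks: DMSO with and without IMP-1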
IMP-1 inh-2: IMP-1 inhibition, counter-screen for VIM-2 inhibitors; shares compounds with VIM-2 inhibitor; purified IMP-1, nitrocefin hydrolysis, epi-absorbance fluorescence; inhibition, % at 5.6 µM; 1,300 tested, under 10 active; call rule not given here;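 note: 0% = enzyme with vehicle and 100% = vehicle without enzyme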
VIM-2 FRET ctr: inhibits VIM-2 in FRET assay to exclude epi-absorbance artifacts | shares compounds with VIM-2 inhibitor | actives 23% (n = 1,300) | inhibition, % at 5.6 µM | AID 1857 | purified VIM-2, CCF2 FRET substrate hydrolysis;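 active = inhibition above the mean of all tested compounds plus 3 SD, cut at about 19% in these data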;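 note: 0% = VIM-2 plus DMSO and 100% = no enzyme wells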
TEM-1 inh: TEM-1 inhibition, counter-screen for VIM-2 inhibitors. shares compounds with VIM-2 inhibitor. Purified TEM-1, nitrocefin hydrolysis, epi-absorbance fluorescence. inhibition, % at 5.6 µM. actives 3% (n = 1,300). AID 1866;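 active = inhibition above that campaign's mean inhibition plus 3 SD, cut at about 0.46% in these data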;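 note: 0% = TEM-1 with DMSO and 100% = TEM-1 with 100 µM potassium clavulanate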
Target sequence (P62593 whole entry, looked up): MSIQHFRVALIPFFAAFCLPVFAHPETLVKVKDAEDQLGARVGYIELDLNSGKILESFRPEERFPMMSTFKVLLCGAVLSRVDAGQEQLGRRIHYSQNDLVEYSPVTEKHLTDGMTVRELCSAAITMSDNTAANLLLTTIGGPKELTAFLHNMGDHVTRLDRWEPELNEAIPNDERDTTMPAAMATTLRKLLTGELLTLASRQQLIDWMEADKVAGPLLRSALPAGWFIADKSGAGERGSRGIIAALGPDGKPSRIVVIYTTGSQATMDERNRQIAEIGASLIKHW
VIM-2 confirm 2: confirmation of P. aeruginosa VIM-2 metallo-beta-lactamase inhibitors | purified VIM-2, nitrocefin hydrolysis, epi-absorbance | inhibition, % at 5.6 µM | actives 96% (n = 1,300) | AID 2187 | shares compounds with VIM-2 inhibitor;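 active = inhibition of the VIM-2 beta-lactamase enzyme above about 11% from the earlier first-round screen, limit read from the data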;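 note: 0% = VIM-2 with DMSO and 100% = buffer wells without enzyme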
* hit, by the source's call; / = not tested or not shown. This is a sample that favours compounds with a hit; in the whole collection about 2.4% have one here.

SMILES	PfM18AAP inh	HGIII-sPLA2 inh	VIM-2 inhibitor	IMP-1 inh-1	IMP-1 inh-2	VIM-2 FRET ctr	TEM-1 inh	VIM-2 confirm 2
CN1CCN(C(=O)CSc2nc(-c3cccs3)ccc2C#N)CC1	8	-6	28*	-2	-3	4	-7	50*
COc1cc(C2C(C(C)=O)=C(O)C(=O)N2CCN2CCOCC2)ccc1O (stereo not given)	-3	-2	-3	0	/	/	/	/
CCNC(=O)c1cc2c(c(-c3cccc(-c4cccc(C(=O)N(C)C)c4)c3)n1)[C@@H](CCO)N(S(=O)C(C)(C)C)C2 (stereo not given in full)	/	-11	/	/	/	/	/	/
COc1ccccc1C(=O)NNC(=S)NC(=O)c1cccs1	13	17	-3	-4	/	/	/	/
O=C(Nc1ccc(N2CCCC2)c(Cl)c1)c1ccccc1[N+](=O)[O-]	1	12	-1	-1	/	/	/	/
Cc1c(OCC(=O)NCCCn2ccnc2)ccc2c3c(c(=O)oc12)CCCC3	-4	-10	54*	-3	-3	-8	-14	64*
C[C@H]1COc2cccc(N3CCCC3)c2S(=O)(=O)N1C	/	-3	/	/	/	/	/	/
CCN(CC)CCCNC(=O)c1cc2c(=O)n(CC)c3ccccc3c2s1	5	3	14*	-2	-2	1	-5	21*
COc1ccc(Nc2nc(N3CCCC3)nc3ccccc23)c(OC)c1	-2	-3	31*	-1	-2	1	-6	43*
COc1ccccc1CCn1cnc(-c2cccc(F)c2)c1CC(C)C	/	-1	/	/	/	/	/	/
CC1CCCN(CCCNC(=O)c2cc3c(Cl)nc4ccccc4c3s2)C1 (stereo not given)	0	-10	19*	-2	-3	1	-5	31*
COc1ccc(C(=O)NNC(=S)NC(=O)c2cccnc2)cc1	22	2	-3	-1	/	/	/	/
Cc1c(N2C(=O)/C(=C\c3cccc4ccccc34)SC2=S)c(=O)n(-c2ccccc2)n1C	0	-2	62*	-3	0	33*	-3	30*
CCC(C)NC(=O)c1cc2c(=O)n3cccc(C)c3nc2s1 (stereo not given)	-1	-2	20*	-3	-3	-6	-3	27*
CCc1ccccc1N=Nc1c(N)[nH]n(-c2ccccc2)c1=O	/	12	/	/	/	/	/	/
CCCCCc1c(-c2cccc(F)c2)ncn1CCc1ccccc1OC	/	-18	/	/	/	/	/	/
CCOC(=O)[C@]12CCCCC/C=C\1N(Cc1ccc(OC)cc1)C(=O)[C@H]2CC(=O)N1CCC(c2ccccc2)CC1	/	10	/	/	/	/	/	/
O=C(Nc1ccc2nc(-c3cccnc3)[nH]c2c1)c1ccccc1F	3	2	49*	-1	-1	0	-1	4
CCN1CCN(C(CCc2ccccc2)C(=O)NC2CCCCC2)CC1 (stereo not given)	/	3	/	/	/	/	/	/
CCN1CCN(CC(O)COc2ccc3c(C)cc(=O)oc3c2)CC1 (stereo not given)	-7	-2	15*	0	-4	1	-7	23*
CC1CC(C)CN(CCCNC(=O)C2CCN(c3ncnc4c3sc3cccc(F)c34)CC2)C1 (stereo not given)	-2	/	25*	-1	0	3	-6	36*
O=C(COc1ccc2c3c(c(=O)oc2c1)CCC3)NCCCN1CCOCC1	-2	1	24*	0	-3	3	-6	31*
O=C(NNC(=S)NC(=O)c1ccccc1)c1ccc([N+](=O)[O-])cc1	-8	13	-4	-7	/	/	/	/
CCN(CC)CCCNC(=O)Cn1cnc2sc(C)c(S(=O)(=O)N3CCC(C)CC3)c2c1=O	-16	1	0	0	/	/	/	/
O=C(O)Cc1ccc2c(c1)Cc1cccnc1O2	/	5	/	/	/	/	/	/
SMILES	PfM18AAP inh	HGIII-sPLA2 inh	VIM-2 inhibitor	IMP-1 inh-1	IMP-1 inh-2	VIM-2 FRET ctr	TEM-1 inh	VIM-2 confirm 2
CC(=O)N1CCOc2ccc(S(=O)(=O)NCc3ccc(Cl)cc3)cc21	-4	-7	0	-2	/	/	/	/
Cc1cc(C)n2c(Br)c(CSc3nc4ccccc4s3)nc2n1	9	-3	23*	-2	-3	69*	-6	47*
CN1CCCC1CCNc1ccc2c(=O)c3ccccc3oc2c1 (stereo not given)	11	2	17*	-2	-2	-12	-14	27*
Cc1c(OCC(=O)NCCCN2CCOCC2)ccc2c3c(c(=O)oc12)CCC3	1	4	25*	-3	-2	1	-14	37*
COc1ccccc1CNC(=O)c1nccnc1CO	-6	-2	-3	-1	/	/	/	/
CCOC(=O)c1cc(C#N)c(SCc2cccc3ccccc23)nc1C	14	0	0	-3	/	/	/	/
COC(=O)C1CN(Cc2cn(CCOC(C)=O)nn2)CCS(=O)(=O)N1Cc1ccc(OC)cc1 (stereo not given)	/	7	/	/	/	/	/	/
O=C1C(=O)N(O)C2CCCCC2N1O (stereo not given)	-3	13	13*	-3	-4	47*	-7	24*
CN=c1scc(C)n1/N=C/c1ccc(O)cc1	16	3	0	-2	/	/	/	/
CC(O)CNc1ccc(-c2nn(C)c(=O)c3ccccc23)cc1[N+](=O)[O-] (stereo not given)	0	-2	19*	-2	-3	-1	-6	39*
COC(=O)[C@]12C[C@H](CC(=O)NCCc3ccccc3OC)C(=O)N(Cc3ccco3)C1=C[C@H](COCc1ccccc1)O[C@@H]2C	/	-6	/	/	/	/	/	/
O=C(Nc1ccccc1)c1ccccc1CCc1ccccc1	0	-6	0	0	/	/	/	/
CC(C)(C)N(Cc1cn(Cc2ccccc2)nn1)S(=O)(=O)c1ccc(N2CCCCC2)cc1Br	/	-3	/	/	/	/	/	/
O=C1C(=O)N(Cc2cccnc2)C(c2ccccn2)/C1=C(/O)c1ccc(F)cc1 (stereo not given)	0	1	52*	-3	-2	76*	-6	69*
CC(=O)N/N=C/c1cc(C(C)(C)C)cc(/C=N/NC(C)=O)c1O	2	-17	39*	1	2	10	-4	55*
CC(C)N1CCc2c(sc(NC(=O)c3cc(-c4cccs4)nc4ccccc34)c2C(N)=O)C1	4	/	20*	-2	-2	13	-4	46*
Cc1cc(NCCCn2ccnc2)n2nc(C)c(-c3ccccc3)c2n1	0	-17	68*	-3	-4	-15	-7	79*
COc1ccccc1N1CC(O)=C(c2nc3ccccc3c(=O)[nH]2)C1=N	-1	5	15*	-3	-4	-6	-9	23*
